Source: ChEMBL document CHEMBL1124099, “[1,2,4]Triazolo[4,3-a]quinoxalin-4-amines: a new class of A1 receptor selective adenosine antagonists” (J Med Chem, 1988)
pKi: −log10 of the molar value.

Legend:
[1] = molecular target: T1, Adenosine receptor A1 (Rattus norvegicus, UniProt P25099); test: Binding affinity towards adenosine A1 receptor using [3H]N-cyclohexyladenosine in rat whole brain membranes.; type: cell membranes
T1 sequence (P25099 whole entry): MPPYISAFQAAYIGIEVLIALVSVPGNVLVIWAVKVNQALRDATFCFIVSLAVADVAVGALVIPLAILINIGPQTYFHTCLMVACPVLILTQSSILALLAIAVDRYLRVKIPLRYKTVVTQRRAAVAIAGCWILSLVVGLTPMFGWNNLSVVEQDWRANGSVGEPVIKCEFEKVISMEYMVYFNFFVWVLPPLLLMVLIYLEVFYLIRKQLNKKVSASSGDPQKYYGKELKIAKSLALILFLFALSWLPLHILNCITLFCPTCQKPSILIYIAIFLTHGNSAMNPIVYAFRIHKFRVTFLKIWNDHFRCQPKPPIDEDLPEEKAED
Outline: (§1)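 Radioligand displacement on rat membranes: A1 used [3H]N6-cyclohexyladenosine ([3H]CHA) with whole-brain membranes, and A2 used [3H]NECA with striatal membranes. The procedure follows an earlier report. Each value is the mean of three or more independent experiments.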

[2] = molecular target: Adenosine receptors; A1 & A2 (Rattus norvegicus) (UniProt P29276+P25099+P30543); test: Ratio of Ki at A2 and A1 receptors; type: protein assay
[3] = molecular target: Adenosine A2 receptor (Rattus norvegicus, UniProt P29276+P30543); test: Binding affinity against Adenosine-2 receptor with [3H]-NECA in rat striatal membranes.; type: cell membranes; outline: as §1

| pKi [1] | Ratio [2] | Ki [3] [nM] | Structure (SMILES) |
| --- | --- | --- | --- |
| 7.10 | 50 | 4000 | CCc1nnc2c(NC3CCCCC3)nc3ccccc3n12 |
| 6.62 | 17.5 | 4200 | CCc1nnc2c(NC(C)C)nc3ccccc3n12 |
| 7.47 | 79 | 2700 | Cc1nnc2c(NC3CCCC3)nc3ccccc3n12 |
| 7.26 | > 182 | > 10000 | CCCCc1nnc2c(NC3CCCC3)nc3ccccc3n12 |
| 7.55 | 107 | 3000 | CCc1nnc2c(NC3CCCC3)nc3ccccc3n12 |
| 7.24 | 29 | 1710 | CCc1nnc2c(NC3CCC3)nc3ccccc3n12 |
| 7.36 | 139 | 6100 | CCc1nnc2c(NC3CC4CCC3C4)nc3ccccc3n12 (stereo not given) |
| 6.59 | 17.3 | 4500 | CCc1nnc2c(NC3CC3)nc3ccccc3n12 |
| 7.41 | 47 | 1830 | CCCc1nnc2c(NC3CCCC3)nc3ccccc3n12 |

The next lines start with the compound.

| Structure (SMILES) | pKi [1] | Ratio [2] | Ki [3] [nM] |
| --- | --- | --- | --- |
| FC(F)(F)c1nnc2c(NC3CCCC3)nc3ccccc3n12 | 8.14 | 138 | 1010 |
| CCc1nnc2c(Nc3ccccc3)nc3ccccc3n12 | 6.20 | 18.7 | 11800 |
| CC(C)Nc1nc2ccccc2n2cnnc12 | 5.64 | 3 | 7000 |
| CCc1nnc2c(NCC(C)O)nc3ccccc3n12 (stereo not given) | 6.48 | 67 | 22000 |
| CCN(CC)c1nc2ccccc2n2cnnc12 | 5.05 | 2.1 | 18800 |
| c1ccc2c(c1)nc(NC1CCCC1)c1nncn12 | 6.74 | 37 | 6700 |
